Test results: ChEMBL document CHEMBL2429765 (J Med Chem, 2013)

Key:
in vitro = conditions: human, liver microsomes
[1] = Partition coefficient of the compound at pH 7.4; format: physicochemical; conditions: octanol/water
Outline: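 cLogD at pH 7.4 calculated with ACD pchbat version 9.3.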

[2] = Half life in rat; format: ADME, organism-based; conditions: in vivo
[3] = Volume of distribution at steady state in rat; format: ADME, organism-based; conditions: in vivo, read-out: Vdss
[4] = Plasma clearance in rat; format: ADME, organism-based
[5] = Oral bioavailability in rat; format: ADME, organism-based; conditions: in vivo

Compound | microsomal CLint at 0.5 h, 1 µM (in vitro) | other results
COc1ccc(-c2ccc3nnc([C@@H](C)c4ccc5ncccc5c4)n3n2)cc1C | 304 µL/min/mg | –
CNC(=O)c1ccc(-c2ccc3nnc([C@@H](C)c4ccc5ncccc5c4)n3n2)cc1 | 12.2 µL/min/mg | –
Fc1ccc(-c2ccc3nnc(Cc4ccc5ncccc5c4)n3n2)cc1F | 13.4 µL/min/mg | –
Cc1cccc(-c2ccc3nnc([C@@H](C)c4ccc5ncccc5c4)n3n2)c1 | 81.8 µL/min/mg | –
C[C@@H](c1c[nH]c2ncccc12)c1nnc2ccc(-c3ccc(C#N)cc3)nn12 | 28 µL/min/mg | –
CCNc1ccc2nnc([C@@H](C)c3c[nH]c4ncccc34)n2n1 | 18 µL/min/mg | –
C[C@@H](c1c[nH]c2ncccc12)c1nnc2ccc(-c3cnn(C)c3)nn12 | < 7.6 µL/min/mg | –
C[C@@H](c1ccc2ncccc2c1)c1nnc2ccc(-c3ccc4c(c3)OCCO4)nn12 | 304 µL/min/mg | –
C[C@@H](c1ccc2ncccc2c1)c1nnc2ccc(-c3ccc(S(C)(=O)=O)cc3)nn12 | < 7.6 µL/min/mg | –
C[C@@H](c1ccc2ncccc2c1)c1nnc2ccc(-c3ccc(N(C)C)nc3)nn12 | 232 µL/min/mg | –
C[C@@H](c1ccc2ncccc2c1)c1nnc2ccc(-c3ccc(F)c(F)c3)nn12 | 13.4 µL/min/mg | logD [1]: 3.07; half-life [2]: 3.6 h; Vd [3]: 3.6 L/kg; clearance [4]: 31 mL/min/kg; bioavailability [5]: 52%
CC(C)Nc1ccc2nnc([C@@H](C)c3c[nH]c4ncccc34)n2n1 | 25 µL/min/mg | –
N#Cc1cccc(-c2ccc3nnc(Cc4ccc5ncccc5c4)n3n2)c1 | 22.7 µL/min/mg | –
Cn1cc(-c2ccc3nnc(Cc4c[nH]c5ncccc45)n3n2)cn1 | < 7.6 µL/min/mg | –
C[C@@H](c1ccc2ncccc2c1)c1nnc2ccc(-c3ccccc3C#N)nn12 | 23.1 µL/min/mg | –
C[C@@H](c1ccc2ncccc2c1)c1nnc2ccc(-c3cccc(C#N)c3)nn12 | 17.9 µL/min/mg | logD [1]: 2.8; half-life [2]: 4.8 h; Vd [3]: 4.9 L/kg; clearance [4]: 22 mL/min/kg; bioavailability [5]: 13%
CC(C)Nc1ccc2nnc([C@@H](C)c3ccc4ncccc4c3)n2n1 | 20.2 µL/min/mg | –
C[C@@H](c1ccc2ncccc2c1)c1nnc2ccc(-c3ccc(C#N)cc3)nn12 | 12.1 µL/min/mg | –
C[C@@H](c1ccc2ncccc2c1)c1nnc2ccc(-c3cnn(C)c3)nn12 | < 7.6 µL/min/mg | logD [1]: 2.05; half-life [2]: 1.9 h; Vd [3]: 3.5 L/kg; clearance [4]: 21 mL/min/kg; bioavailability [5]: 58%
CN(C)c1ccc2nnc(Cc3ccc4ncccc4c3)n2n1 | 35 µL/min/mg | –
CCS(=O)(=O)c1ccc(-c2ccc3nnc([C@@H](C)c4ccc5ncccc5c4)n3n2)cc1 | 10.4 µL/min/mg | –
COc1ccc(-c2ccc3nnc([C@@H](C)c4ccc5ncccc5c4)n3n2)cc1F | 281 µL/min/mg | –
C[C@@H](c1ccc2ncccc2c1)n1nnc2ncc(-c3cnn(CCO)c3)nc21 | < 7.6 µL/min/mg | –
C[C@@H](c1ccc2ncccc2c1)n1nnc2ncc(-c3cnn(C)c3)nc21 | < 7.6 µL/min/mg | –
Nc1ccc2nnc(Cc3ccc4ncccc4c3)n2n1 | < 7.6 µL/min/mg | –
